Assays:
Format in all cases: toxicity, cell-based
[1] = system: HEK-293T; test: Incucyte cell viability with HEK293T; details: human, 10 µM, compound concentration 10 uM; note: filed as whole numbers so only -1 and 0 and 1 occur
[2] = system: U2OS; test: Multiplex assay against U2OS; details: human
Summary of the method: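 With compound added, live cells were imaged on a CQ1 microscope at 37°C and 5% CO2; staining with Hoechst33342, BioTracker Green Microtubule Cytoskeleton Dye, MitoTracker Red and Annexin V Alexa Fluor 680 had been done at seeding. The CellPathfinder machine-learning gating scheme split cells into Hoechst high-intensity objects or normal cells, normal cells into healthy, pyknosed or fragmented nuclei, and pyknosed cells into mitotic or apoptotic. The tubulin, mitochondrial-mass and membrane-permeability phenotypes are per cents of healthy-nucleus cells.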

[3] = system: Fibroblast; test: Incucyte cell viability with human fibroblast; details: 10 µM, compound concentration 10 uM; note: filed as whole numbers so only -1 and 0 and 1 occur
[4] = system: U2OS; test: Incucyte cell viability with U2OS; details: human, 10 µM, compound concentration 10 uM; note: filed as whole numbers so only -1 and 0 and 1 occur
[5] = 6 h, replicate number 1, timepoint 6 hours
[6] = 12 h, replicate number 1, timepoint 12 hours
[7] = 18 h, replicate number 1, timepoint 18 hours
[8] = 24 h, replicate number 1, timepoint 24 hours
[9] = 12 h, 1 µM, compound concentration 1 uM, replicate 1
[10] = 12 h, 1 µM, compound concentration 1 uM, replicate 2
[11] = 12 h, 10 µM, compound concentration 10 uM, replicate 1
[12] = 12 h, 10 µM, compound concentration 10 uM, replicate 2
[13] = 24 h, 1 µM, compound concentration 1 uM, replicate 1
[14] = 24 h, 1 µM, compound concentration 1 uM, replicate 2
[15] = 24 h, 10 µM, compound concentration 10 uM, replicate 1
[16] = 24 h, 10 µM, compound concentration 10 uM, replicate 2

COc1cc2c(Nc3ccc(NC(=O)c4ccccc4)cc3)ncnc2cc1OCCCN1CCOCC1
Growth Rate [1, 5]: 0 | Growth Rate [1, 6]: 0 | Growth Rate [1, 7]: 0 | Growth Rate [1, 8]: 0 | Population Apoptotic (%) [2, 9]: 18% | Population Fragmented Nuclei (%) [2, 9]: 8% | Population Healthy Nuclei (%) [2, 9]: 77% | Population Hoechst High Intensity Objects (%) [2, 9]: 1% | Population Membrane Permeable-Phenotype (%) [2, 9]: 63% | Population Mitochondria Different-Phenotype (%) [2, 9]: 24% | Population Mitotic Cells (%) [2, 9]: 81% | Population Normal (%) [2, 9]: 98% | Population Pyknosed Nuclei (%) [2, 9]: 13% | Population Tubulin-Different-Phenotype (%) [2, 9]: 99% | Total Cell Count [2, 9]: 121 | Population Apoptotic (%) [2, 10]: 0% | Population Fragmented Nuclei (%) [2, 10]: 20% | Population Healthy Nuclei (%) [2, 10]: 74% | Population Hoechst High Intensity Objects (%) [2, 10]: 12% | Population Membrane Permeable-Phenotype (%) [2, 10]: 67% | Population Mitochondria Different-Phenotype (%) [2, 10]: 14% | Population Mitotic Cells (%) [2, 10]: 100% | Population Normal (%) [2, 10]: 87% | Population Pyknosed Nuclei (%) [2, 10]: 5% | Population Tubulin-Different-Phenotype (%) [2, 10]: 92% | Total Cell Count [2, 10]: 97 | Population Apoptotic (%) [2, 11]: 44% | Population Fragmented Nuclei (%) [2, 11]: 5% | Population Healthy Nuclei (%) [2, 11]: 86% | Population Hoechst High Intensity Objects (%) [2, 11]: 3% | Population Membrane Permeable-Phenotype (%) [2, 11]: 10% | Population Mitochondria Different-Phenotype (%) [2, 11]: 24% | Population Mitotic Cells (%) [2, 11]: 55% | Population Normal (%) [2, 11]: 96% | Population Pyknosed Nuclei (%) [2, 11]: 7% | Total Cell Count [2, 11]: 215 | Population Apoptotic (%) [2, 12]: 0% | Population Fragmented Nuclei (%) [2, 12]: 10% | Population Healthy Nuclei (%) [2, 12]: 87% | Population Hoechst High Intensity Objects (%) [2, 12]: 11% | Population Membrane Permeable-Phenotype (%) [2, 12]: 13% | Population Mitochondria Different-Phenotype (%) [2, 12]: 38% | Population Mitotic Cells (%) [2, 12]: 100% | Population Normal (%) [2, 12]: 88% | Population Pyknosed Nuclei (%) [2, 12]: 2% | Population Tubulin-Different-Phenotype (%) [2, 12]: 14% | Total Cell Count [2, 12]: 115 | Population Apoptotic (%) [2, 13]: 19% | Population Fragmented Nuclei (%) [2, 13]: 16% | Population Healthy Nuclei (%) [2, 13]: 63% | Population Hoechst High Intensity Objects (%) [2, 13]: 2% | Population Membrane Permeable-Phenotype (%) [2, 13]: 48% | Population Mitochondria Different-Phenotype (%) [2, 13]: 39% | Population Mitotic Cells (%) [2, 13]: 80% | Population Normal (%) [2, 13]: 97% | Population Pyknosed Nuclei (%) [2, 13]: 19% | Population Tubulin-Different-Phenotype (%) [2, 13]: 98% | Total Cell Count [2, 13]: 129 | Population Apoptotic (%) [2, 14]: 26% | Population Fragmented Nuclei (%) [2, 14]: 24% | Population Healthy Nuclei (%) [2, 14]: 61% | Population Hoechst High Intensity Objects (%) [2, 14]: 7% | Population Membrane Permeable-Phenotype (%) [2, 14]: 44% | Population Mitochondria Different-Phenotype (%) [2, 14]: 43% | Population Mitotic Cells (%) [2, 14]: 73% | Population Normal (%) [2, 14]: 92% | Population Pyknosed Nuclei (%) [2, 14]: 14% | Population Tubulin-Different-Phenotype (%) [2, 14]: 95% | Total Cell Count [2, 14]: 108 | Population Apoptotic (%) [2, 15]: 18% | Population Fragmented Nuclei (%) [2, 15]: 7% | Population Healthy Nuclei (%) [2, 15]: 83% | Population Hoechst High Intensity Objects (%) [2, 15]: 8% | Population Membrane Permeable-Phenotype (%) [2, 15]: 13% | Population Mitochondria Different-Phenotype (%) [2, 15]: 37% | Population Mitotic Cells (%) [2, 15]: 81% | Population Normal (%) [2, 15]: 91% | Population Pyknosed Nuclei (%) [2, 15]: 9% | Population Tubulin-Different-Phenotype (%) [2, 15]: 18% | Total Cell Count [2, 15]: 237 | Population Apoptotic (%) [2, 16]: 25% | Population Fragmented Nuclei (%) [2, 16]: 14% | Population Healthy Nuclei (%) [2, 16]: 77% | Population Hoechst High Intensity Objects (%) [2, 16]: 10% | Population Membrane Permeable-Phenotype (%) [2, 16]: 14% | Population Mitochondria Different-Phenotype (%) [2, 16]: 25% | Population Mitotic Cells (%) [2, 16]: 75% | Population Normal (%) [2, 16]: 89% | Population Pyknosed Nuclei (%) [2, 16]: 8% | Population Tubulin-Different-Phenotype (%) [2, 16]: 22% | Total Cell Count [2, 16]: 115 | Growth Rate ([3]; 0 h, replicate number 2, timepoint 0 hours): 1 | Growth Rate [3, 5]: 0 | Growth Rate [3, 6]: 0 | Growth Rate [3, 7]: 0 | Growth Rate [3, 8]: 0 | Growth Rate ([4]; 0 h, replicate number 1, timepoint 0 hours): 1 | Growth Rate [4, 5]: 1 | Growth Rate [4, 6]: 0 | Growth Rate [4, 7]: 0 | Growth Rate ([4]; 18 h, replicate number 2, timepoint 18 hours): 1 | Growth Rate [4, 8]: 0 | Growth Rate ([4]; 24 h, replicate number 2, timepoint 24 hours): 1

From ChEMBL document CHEMBL4689842, “EUbOPEN Chemogenomics Library wave 1” (2021)
